# NF-kB expr up – NF-kB expression increase, human neuronal cells; NF-kB reporter expression; active compounds read high; fold change at 12.5 µM; 1.6% of 190,000 active; in the data active means fold change above about 3.3
# APP 5'UTR act – activates APP 5'UTR luciferase reporter. SH-SY5Y APP 5'UTR luciferase reporter, luminescence; zero percent = DMSO vehicle wells. 1% of 190,000 active. AID 1276. activation, % at 2 µM;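 active means activation above a set limit, based on mean plus 3 SD of controls, cut at about 140% in these data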
# STAT1 act – activators of IFN-gamma induced STAT1 signaling. activation (% of control), % at 5.5 µM. AID 932. 2.6% of 200,000 active. NIH 3T3 STAT1-luciferase reporter, luminescence; 100% = IFN-gamma alone, no compound;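 active means activation above the screen-wide mean activation plus 3 SD, cut at about 130% in these data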;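 further: raw ratio to IFN-gamma control signal so 100% means no change and 0% no light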
# FLuc act counter – firefly luciferase counter-screen for stimulation assays | activation factor at 10 µM | AID 1027 | ATPlite luciferase biochemical, luminescence, 10 min; 0 = ATP-free wells, 1 = DMSO control | P08659 | 200,000 tested, under 10 active;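 active means luciferase activation factor, scaled between plate controls, of at least 2 with compound at 10 µM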
# Target sequence (P08659 whole entry, looked up): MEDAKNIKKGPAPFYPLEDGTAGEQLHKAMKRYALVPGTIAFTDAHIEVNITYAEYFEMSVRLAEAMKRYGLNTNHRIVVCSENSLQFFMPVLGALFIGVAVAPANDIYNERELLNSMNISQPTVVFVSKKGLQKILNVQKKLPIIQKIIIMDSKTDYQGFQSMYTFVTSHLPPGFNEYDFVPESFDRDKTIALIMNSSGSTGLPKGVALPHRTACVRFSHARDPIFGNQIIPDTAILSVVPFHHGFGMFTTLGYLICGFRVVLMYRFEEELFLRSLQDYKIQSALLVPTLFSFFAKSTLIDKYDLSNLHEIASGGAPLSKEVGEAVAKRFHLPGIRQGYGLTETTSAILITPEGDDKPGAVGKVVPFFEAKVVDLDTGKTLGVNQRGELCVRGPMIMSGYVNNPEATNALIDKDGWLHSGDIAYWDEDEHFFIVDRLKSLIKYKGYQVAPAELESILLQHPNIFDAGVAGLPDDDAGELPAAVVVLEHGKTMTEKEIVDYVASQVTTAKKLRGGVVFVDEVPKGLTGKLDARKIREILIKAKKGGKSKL
#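 System: cell-free luciferase reagent; medium: PBS as buffer for the ATP substrate; doses: test compounds dosed from 2 mM stocks in 100% DMSO; incubation: 10 min, room temperature; measured by: luminescence from luciferase reaction; read-out: luciferase activation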
# FLuc inhib CS – Photinus pyralis luciferase inhibition counter-screen. P08659. inhibition, % at 10 µM. ATPLite firefly luciferase biochemical luminescence, 10 min. 1.5% of 200,000 active;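 active means inhibition above about 50% when tested at 10 µM, limit read from the data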
# Pf gametocyte – kills late stage P. falciparum gametocytes; P. falciparum stage V gametocytes, ATP luminescence, 24 h; inhibition, % at 10.9 µM; 0.065% of 150,000 active; AID 743093;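 active means inhibition above the mean plus 3 SD of compounds within the control limits, set per campaign, cut at about 38% in these data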;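 further: 0% = DMSO wells and 100% = medium only without gametocytes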
# An asterisk follows results filed as active; . = no result given. Only some compounds are listed: those with a hit (about 3.5% of all), similar ones and a draw of the others.
SMILES,NF-kB expr up,APP 5'UTR act,STAT1 act,FLuc act counter,FLuc inhib CS,Pf gametocyte
Cc1csc(NC(=O)/C=C/c2ccc(C)o2)n1,1.8,88,116,0.7,35,0
COc1ccc(-c2nc(-c3cccnc3)no2)cc1,.,.,.,.,.,-19
Cc1ccc(SCCCCN2C(=O)NC(C)(C)C2=O)cc1,1.3,25,108,1,-4,.
CCOC(=O)[C@@H]1[C@H]2COc3ccccc3[C@@H]2N2C(=O)N(c3ccc(OC)cc3)C(=O)[C@@]12C,.,.,.,.,.,21
COc1ccc(S(=O)(=O)N2Cc3ccccc3CC2C(=O)Nc2nccs2)cc1OC (stereo unspecified),1.4,163*,116,1.1,-6,.
COc1ccc(C)cc1NC(=O)CSc1nnc(-c2ccc(Br)cc2)o1,1.1,6,95,1,-4,-34
CCOC(=O)c1c(C)[nH]c(C(=O)COC(=O)[C@H](C)NC(=O)c2ccccc2Cl)c1C,1.6,36,107,0.9,6,.
O=C(Nc1ccc(C(=O)O)cc1)/C(=C\c1cccc([N+](=O)[O-])c1)NC(=O)c1ccc(Br)o1,1.1,9,97,1.1,-6,.
CC(=O)Nc1cccc(Oc2ccc3c(c2)C(=O)NC3=O)c1,.,.,.,.,.,12
CCSc1nc2ccccc2c(=O)n1Cc1ccc(F)cc1,0.99,-4,93,1.1,-8,4
O=C(Nc1ccc(N2CCOCC2)cc1)c1ccncc1,1.1,-3,97,0.9,10,.
CCn1c(C)nc2cc(C(=O)N/N=C/c3ccccc3C)ccc21,3.9*,96,143*,0.5,53*,.
O=C(N/N=C1\CCc2ccccc21)c1ccccc1Cl,2.9,102,131*,0.7,26,-9
CC(O)/C=C/c1ccc2ccccc2n1 (stereo unspecified),2.6,10,112,0.9,14,.
O=C(NCc1ccncc1)C(=O)NCC(c1ccccc1)c1ccccc1,1.2,-4,113,1,-5,0
CCN1CCN(CCOc2cccc(Oc3ccccc3)c2)CC1,1.1,-16,100,1.1,-5,10
Cc1sc2c(c1C)CN(CCN1CCOCC1)CN2C(=O)c1ccccc1,1.7,6,124,1,2,0
O=C(N/N=C/c1sc2ccccc2c1O)c1ccccc1,1.2,-53,123,0.4,57*,.
COc1ccc(NC(=O)C2=Cc3cccc(OC)c3OC2)cc1,1.7,78,116,0.4,55*,-2
CCCOC(=O)c1ccc(NC(=O)CC(C)(C)C)cc1,5.5*,122,144*,0.6,38,-12
Cc1c(N(C(=O)Cc2cccs2)C2(C(=O)NC3CCCC3)CCCCC2)c(=O)n(-c2ccccc2)n1C,4.1*,9,97,1,-5,12
CC1=C(C)CC(C(=O)NCC(=O)c2ccccc2)C(C(=O)O)C1 (stereo unspecified),1.6,89,133*,0.9,6,.
c1ccc2nc(-c3nc4ccccc4o3)ccc2c1,1.1,115,64,0.1,88*,.
COc1cccc(C(=O)Oc2c(CN3CCOCC3)cc(Cl)c3cccnc23)c1,4.6*,-38,102,1.1,-6,-17
O=C(Nc1nc(=O)c2ccccc2s1)c1ccc(F)cc1,3.3,-3,125,0.5,54*,.
SMILES,NF-kB expr up,APP 5'UTR act,STAT1 act,FLuc act counter,FLuc inhib CS,Pf gametocyte
O=C(CC(c1ccccc1)c1ccccc1)Nc1ccc(Cl)cn1,1.2,14,94,1,-5,.
Cc1nc(Nc2ccc3c(c2)OCO3)c2oc3ccccc3c2n1,0.48,-3,111,1,-2,.
CCn1c(-c2cc(-c3ccc(C)cc3)nc3ccccc23)n[nH]c1=S,1.5,13,104,0.7,32,-15
O=C(NC1CCCC1)c1cccc(NC(=O)c2ccco2)c1,1.1,-29,103,1,0,-7
O=C(N/N=C/c1sc2ccccc2c1O)c1cccc2ccccc12,1.4,-49,95,0.9,10,21
Cc1cc(NC(=O)C(C)C)ncc1NC(=O)c1cccc(F)c1,1.1,3,106,1,-3,-9
O=C(CNC(=O)c1ccccc1C(=O)O)c1ccccc1,1.7,69,130*,0.9,7,8
COC(=O)CSc1nc2cc3c(cc2cc1C)OCCO3,1.1,1,107,1,-1,.
O=C(CN1C(=O)CCC1=O)Nc1nc(-c2ccc3ccccc3c2)cs1,1.9,-5,138*,1,1,-17
O=C1c2cccc3cccc(c23)C(=O)N1OS(=O)(=O)c1ccc(Br)cc1,1.2,3,95,1.1,-5,2
O=C(CS(=O)(=O)Cc1ccccc1)Nc1ncccn1,1.1,4,101,1,-2,17
Cc1occc1C(=O)Nc1cccc(C(=O)NCc2ccccc2)c1,0.87,16,95,1.1,-6,.
COc1ccc2[nH]c3nc(SC(C)C)nnc3c2c1,5.1*,185*,85,0.4,63*,.
CSc1ccc(/C=C/C(=O)Nc2ccccc2)cc1,6.3*,210*,50,0.2,83*,12
O=[N+]([O-])c1cc(/C=N/N2CCCCC2)ccc1Cl,3.2,4,132*,1,-1,-15
Cc1ccc(/C=C/C(=O)Nc2nccs2)o1,3.2,79,148*,0.6,42,-14
CS(=O)(=O)c1ccc(CNC(=O)C2(C(F)(F)F)CC(CCCO)CCCO2)cc1 (stereo unspecified),.,.,.,.,.,20
Cc1ccc(NC(=O)C2CCN(c3cnccn3)CC2)cc1,1.2,1,96,0.1,85*,14
COc1cccc(C(=O)Oc2c(Br)cc(Br)cc2/C=N/NC(=O)c2cc(C)[nH]n2)c1,0.84,-45,94,1.1,-5,-2
COc1ccc(C(=O)c2c(-c3cccc(C)c3)oc3ccc(N4CCOCC4)cc23)cn1,.,.,.,.,.,-1
Cc1cc(N/C=C/C(=O)c2cccs2)ccc1F,7.6*,178*,122,0.2,80*,1
Cc1cc(NC(=O)CC2(CC(=O)O)CCCC2)n(C)n1,.,.,.,.,.,-1
CCc1ccc(NC(=O)c2ccccc2SC)cc1,1.2,47,129*,0.8,18,-9
Cc1ccc(C(=O)CCNc2ccc(F)c(Cl)c2)o1,5.4*,31,107,1,-3,12
Cc1ccc(NC(=O)c2cc(-c3ccccc3)nn2-c2ccccc2)cc1,1.3,17,105,1.1,-7,-23
SMILES,NF-kB expr up,APP 5'UTR act,STAT1 act,FLuc act counter,FLuc inhib CS,Pf gametocyte
CCn1ccc(C(=O)Nc2ccc(Cl)cn2)n1,2.8,.,131*,0.9,11,.
CC[C@H](C)/C=C(C)/C=C/C1=CC2=CC(=O)[C@]3(C)OC(=O)[C@@H](C(C)=O)[C@@H]3C2=CO1,3.8*,-3,95,1.1,-10,.
O=C(c1ccc(F)cc1)c1ccc(N2CCCC2)cc1,1.8,57,138*,0.9,13,.
Cc1c(C(=O)OC2CCCC2)[nH]c2c1C(=O)CC(c1ccco1)C2 (stereo unspecified),4.3*,-94,97,1,-5,.
CCc1ccc(-c2cc(C(=O)N/N=C/c3c[nH]c4ccccc34)[nH]n2)cc1,0.63,208*,94,0.5,46,.
Clc1ccc2oc(-c3ccccn3)nc2c1,3.1,124,121,0.3,69*,.
O=C(O)c1ccc2c(c1)C(=O)N(c1cccc(-c3nc4ccccc4s3)c1)C2=O,1.5,36,130*,0.7,34,13
